Screens as filed in PubChem BioAssay.
TRPC6 activator – activates the mouse TRPC6 cation channel | Q61143 | HEK293-TRPC6 membrane potential dye fluorescence; stronger effect = higher value | B-score at 10 µM | actives 0.13% (n = 310,000);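 active means B-score of the integrated fluorescence ratio above library mean plus 3 SD, and starting fluorescence ratio within library mean plus 5 SD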;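 further: higher score means more depolarization so channel activation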
Target sequence (Q61143 whole entry, looked up): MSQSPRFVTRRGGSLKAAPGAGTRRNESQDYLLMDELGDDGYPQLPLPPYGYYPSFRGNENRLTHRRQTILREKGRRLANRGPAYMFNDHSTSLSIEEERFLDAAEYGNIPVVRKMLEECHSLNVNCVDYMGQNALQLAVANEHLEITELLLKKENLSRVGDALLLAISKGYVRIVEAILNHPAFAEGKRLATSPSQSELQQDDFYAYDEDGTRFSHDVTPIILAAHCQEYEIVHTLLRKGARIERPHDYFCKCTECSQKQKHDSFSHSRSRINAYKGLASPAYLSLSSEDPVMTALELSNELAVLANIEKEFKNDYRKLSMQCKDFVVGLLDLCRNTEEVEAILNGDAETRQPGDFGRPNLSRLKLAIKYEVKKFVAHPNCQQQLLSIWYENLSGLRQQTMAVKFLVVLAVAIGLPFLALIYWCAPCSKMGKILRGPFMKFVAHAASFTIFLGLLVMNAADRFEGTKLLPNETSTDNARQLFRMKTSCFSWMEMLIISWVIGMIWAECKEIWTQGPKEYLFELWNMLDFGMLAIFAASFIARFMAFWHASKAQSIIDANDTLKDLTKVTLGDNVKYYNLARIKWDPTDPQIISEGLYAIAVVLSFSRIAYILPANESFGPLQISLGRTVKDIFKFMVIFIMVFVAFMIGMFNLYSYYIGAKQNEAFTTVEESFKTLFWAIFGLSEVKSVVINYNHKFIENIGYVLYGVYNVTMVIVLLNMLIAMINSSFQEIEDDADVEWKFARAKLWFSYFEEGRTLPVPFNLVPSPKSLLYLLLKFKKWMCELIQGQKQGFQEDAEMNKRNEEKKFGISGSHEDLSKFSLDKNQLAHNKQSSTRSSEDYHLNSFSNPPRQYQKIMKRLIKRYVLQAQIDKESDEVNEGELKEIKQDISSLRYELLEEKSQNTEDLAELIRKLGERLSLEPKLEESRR
TRPC4 potent – allosteric potentiators of mouse TRPC4 channel; actives 0.42% (n = 310,000); AID 2227; HEK293 TRPC4beta/mu-opioid, DAMGO EC20, Fluo-4 Ca2+ flux; stronger effect = higher value; B-score at 10 µM; Q9QUQ5;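 active means B-score of calcium response area above 5 SD of library B-scores, with initial fluorescence ratio within 5 SD of library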;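 further: B-score of integrated fluorescence ratio over time as area under calcium response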
TRPC4 act – activators of mouse TRPC4 channel | HEK293 TRPC4beta/mu-opioid, Fluo4 calcium fluorescence; stronger effect = higher value | actives 0.49% (n = 310,000) | B-score at 10 µM | AID 2237 | Q9QUQ5;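 active means B-score above 5 SD of library B-scores, and initial fluorescence ratio not above library mean plus 5 SD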;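 further: positive B-score marks a calcium rise read as TRPC4 activation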
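Assay system – TRPC4beta and mu-opioid receptor HEK293 stable cells · Measured by – Fluo4 fluorescence, kinetic · Schedule – dye loading 45 min room temperature, 110 s kinetic read · Read-out – B-scored integrated calcium fluorescence ratio · Controls – buffer and maximal DAMGO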
TRPC4 inh – blocks the mouse TRPC4 cation channel. Q9QUQ5. HEK293 TRPC4beta/mu-opioid, DAMGO-evoked Fluo4 calcium flux; stronger effect = lower value. B-score at 10 µM. actives 0.39% (n = 300,000). AID 2247;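 active means B-score over 3 SD under the library average, no early fluorescence shift, positive overall ratio signal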
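material = TRPC4beta/mu-opioid receptor HEK293 cell line | probe or stimulus = sequential submaximal and maximal DAMGO stimulation | compound dosing = one concentration per compound | measured by = Fluo4 Ca2+ flux fluorescence | evaluation = integrated fluorescence ratio relative to baseline, converted to per-well B score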
TRPC6 inhibitor – inhibitors of mouse TRPC6 channel; Q61143; HEK293-TRPC6, membrane potential dye, ACh-evoked depolarization; stronger effect = lower value; B-score at 10 µM; actives 1.1% (n = 310,000); AID 2553;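 active means B-score under library mean minus 3 SD, initial fluorescence not abnormally high, positive integrated signal ratio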;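 further: B-score derived from integrated fluorescence ratio over the kinetic read; more negative B-score means stronger inhibition of depolarization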
TRPC4 spec 2 – second selectivity test of TRPC6 inhibitors: effect on mouse TRPC4; shares compounds with TRPC6 inhibitor; inhibition, % at 10 µM; actives 42% (n = 920); AID 2776; HEK293 TRPC4/MOR, membrane potential dye fluorescence; channel activated by saturating DAMGO dose;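 active means compounds whose fluorescence signal differed from control wells by over 3 SD, either direction, in both duplicate plates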
TRPC4 spec – selectivity of TRPC6 inhibitors: effect on mouse TRPC4; AID 2777; HEK293 TRPC4/mu-opioid, membrane potential fluorescence; shares compounds with TRPC6 inhibitor; actives 61% (n = 920); activity change, negative = inhibition, % at 10 µM;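 active means rise or fall in signal beyond 3 SD of buffer-only wells in both replicate plates, either sign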;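 further: integrated kinetic ratio of fluorescence range over baseline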
HEK293 MPD ctr 2-1 – second check of TRPC6 inhibitor effects in parental HEK293 cells; shares compounds with TRPC6 inhibitor; parental HEK293 membrane potential dye fluorescence; maximal acetylcholine challenge after compound addition; signal change vs control, % at 10 µM; actives 31% (n = 920); AID 2779;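 active means membrane potential signal moving either way by over 3 SD of the maximum-effect control, in both duplicate plates, meaning non-specific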
HEK293 MPD ctr-1 – parental HEK293 nonspecific activity of TRPC6 inhibitors; shares compounds with TRPC6 inhibitor; AID 2780; membrane potential signal change, % at 10 µM; parental HEK293 membrane potential dye fluorescence; actives 60% (n = 920);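 active means membrane potential signal shifting up or down by more than 3 SD of buffer-only wells, on both duplicate plates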
HEK293 MPD ctr-2 – parental HEK293 nonspecific activity of TRPC6 modulators; actives 51% (n = 2,400); AID 488924; membrane potential dye fluorescence; membrane potential signal change, % at 10 µM; shares compounds with TRPC6 inhibitor;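 active means membrane potential signal moves up or down beyond 5 SD from buffer-only wells, on both duplicate plates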
HEK293 MPD ctr 2-2 – second check of TRPC6 modulator effects in parental HEK293 cells | membrane potential dye fluorescence; after compound, maximal acetylcholine stimulation | shares compounds with TRPC6 inhibitor | actives 14% (n = 2,400) | inhibition, % at 10 µM;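 active means membrane potential signal drops by more than 5 SD from the mean control signal, in both duplicate plates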;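 further: plate controls were acetylcholine ECmax control wells for no effect and buffer only wells for full effect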
TRPC4 ctr mod – mouse TRPC4 off-target activity of TRPC6 modulators. percent change from control (negative = decrease, positive = increase), % at 10 µM. shares compounds with TRPC6 inhibitor. HEK293 TRPC4/mu-opioid, membrane potential fluorescence. actives 69% (n = 2,400);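 active means membrane potential signal moved up or down beyond 5 SD of buffer control wells, in both duplicate plates, actives on both sides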;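 further: plate controls were assay buffer wells for no effect and DAMGO maximal-effect wells for full effect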
TRPC4 ctr inh 2 – second check of whether TRPC6 modulators also affect mouse TRPC4 | HEK293 TRPC4/mu-opioid, membrane potential dye fluorescence; stimulated with maximal-effect DAMGO | actives 55% (n = 2,400) | shares compounds with TRPC6 inhibitor | inhibition, % at 10 µM | AID 488928;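 active means drop in membrane potential signal beyond 5 SD of the control wells in both duplicate plates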;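 further: TRPC4 counter screen for TRPC6 hits run under conditions tuned for TRPC6 not TRPC4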
TRPC6 block conf – mouse TRPC6 inhibitor confirmation | shares compounds with TRPC6 inhibitor | HEK293-TRPC6, membrane potential dye, ACh-evoked depolarization | inhibition, % at 10 µM | actives 43% (n = 3,300) | AID 488960;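 active means fluorescence ratio falls more than 5 SD below the full-stimulation control mean, in both duplicate runs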;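 further: integrated fluorescence ratio of peak minus minimum over baseline after agonist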
TRPC6 act confirm – confirmation of mouse TRPC6 activators; shares compounds with TRPC6 inhibitor; HEK293-TRPC6 membrane potential dye fluorescence, FDSS; activation, % at 10 µM; actives 11% (n = 2,800);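 active means ratio signal rise beyond 5 SD above unstimulated control wells' mean, seen in both duplicate runs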;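 further: plate controls were buffer EC0 wells for no effect and acetylcholine ECmax response for full effect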
* marks the source's active call; other numbers are inactive results; i = inactive; nt = not tested or not shown. A selection: hits, their analogues and other compounds. The true share with any hit is near 2.3%.

SMILES	TRPC6 activator	TRPC4 potent	TRPC4 act	TRPC4 inh	TRPC6 inhibitor	HEK293 MPD ctr-2	HEK293 MPD ctr 2-2	TRPC4 ctr mod	TRPC4 ctr inh 2	TRPC6 block conf	TRPC6 act confirm	others
Cc1ccc(S(=O)(=O)Nc2ccc(NC(=O)CN3CCCCC3)cc2)cc1	13*	i	i	i	-6.8*	i	i	8.5%*	i	83%*	118%*
CC(C(=O)Nc1ccc([N+](=O)[O-])cc1)N1CCN(C/C=C/c2ccccc2)CC1 (configuration not stated)	i	i	i	i	-6*	i	i	i	54%*	i	i
COCCNc1c(-c2cc3ccc(C)c(C)c3[nH]c2=O)nc2ccccn12	i	i	i	i	-5.1*	i	i	i	i	i	i
N#Cc1ccc(OCC(O)CN2CCN(CC(O)COc3ccc(C#N)cc3)CC2)cc1 (configuration not stated)	i	i	i	i	i	nt	nt	nt	nt	nt	nt
COc1ccc2nc(C)cc(N3CCC(C(N)=O)CC3)c2c1	i	i	i	i	-9.1*	-356%*	94%*	-60%*	62%*	72%*	i
CCn1c2c(c(=N)c3c1CCC3)CCC2	i	i	i	i	-7*	-234%*	i	-39%*	40%*	36%*	i
COc1cccc2c1OCC(C(=O)Nc1nccs1)=C2	i	i	i	i	i	nt	nt	nt	nt	nt	nt
COC(=O)c1sccc1NC(=O)c1ccccc1F	i	i	i	i	-6.3*	i	i	i	i	i	i
CS(=O)(=O)N1CCN(C(=O)C2c3ccccc3Oc3ccccc32)CC1	i	i	i	i	-5.7*	i	i	18%*	i	42%*	nt
N#CN(Cc1ccccc1)Cc1ccccc1	i	i	i	i	i	nt	nt	nt	nt	nt	nt
COC(=O)c1ccc(NC(=O)N2CCCC(C(=O)c3ccccc3OC)C2)cc1 (configuration not stated)	i	i	i	i	-9.2*	nt	nt	nt	nt	i	nt	TRPC4 spec 2=i;TRPC4 spec=i;HEK293 MPD ctr 2-1=226%*;HEK293 MPD ctr-1=i
CCCC(=O)Nc1ccc2c(c1)nc1n2CCN(C2CCCCC2)C1	i	i	i	i	i	nt	nt	nt	nt	nt	nt
Cc1ccc(-n2nc3c(=O)n(CC(=O)NC(C)CCc4ccccc4)nc(C)c3c2C)cc1 (configuration not stated)	i	i	i	i	i	nt	nt	nt	nt	nt	nt
COCCN(C(=O)c1ccccc1F)c1nc(-c2ccc(OC)cc2)cs1	i	i	i	i	i	nt	nt	nt	nt	nt	nt
Nc1nc(Cl)cc(N2CCC(c3cc(-c4ccc(Cl)cc4)n[nH]3)CC2)n1	i	i	i	i	i	nt	nt	nt	nt	nt	nt
O=S(=O)(c1ccccc1)c1nc(-c2cccc(Cl)c2)oc1N1CCOCC1	i	10*	i	i	i	nt	nt	nt	nt	nt	nt
N#Cc1nc(-c2cccs2)oc1N1CCN(c2ccccc2)CC1	i	i	i	i	i	nt	nt	nt	nt	nt	nt
Cc1ccccc1-n1c(=O)c2c(n3cnnc13)-c1ccccc1CC21CCCCC1	i	16*	i	i	i	nt	nt	nt	nt	nt	nt
O=c1c2c3c(sc2n2cnnc2n1-c1ccccc1)N(Cc1ccccc1)CCC3	i	i	i	i	-7*	nt	nt	nt	nt	i	i	TRPC4 spec 2=i;TRPC4 spec=-20%*;HEK293 MPD ctr 2-1=i;HEK293 MPD ctr-1=-271%*
O=C(CO/N=C/c1ccc2c(c1)OCO2)Nc1cccc(Br)c1	i	i	i	i	i	nt	nt	nt	nt	nt	nt
COc1ccc2c(c1)c(C(=O)CN1CCc3ccccc3C1)c(C)n2C	i	i	i	i	-6.5*	-88%*	i	-16%*	59%*	44%*	i
CCOc1ccc(CCNC(=O)COC(=O)c2ccc(OC(C)C)cc2)cc1OCC	i	i	i	i	i	nt	nt	nt	nt	nt	nt
CCOC(=O)c1c[nH]c2c(Cl)c(Cl)ccc2c1=O	i	i	i	i	-10*	nt	nt	nt	nt	i	i	TRPC4 spec 2=i;TRPC4 spec=-25%*;HEK293 MPD ctr 2-1=i;HEK293 MPD ctr-1=-298%*
CC1C(=O)N2CCCc3cc(S(=O)(=O)Nc4ccccc4C(N)=O)cc1c32 (configuration not stated)	i	i	i	i	i	nt	nt	nt	nt	nt	nt
O=C(COc1ccc(Cl)cc1Cl)NCCCn1ccnc1	i	i	i	i	i	nt	nt	nt	nt	nt	nt
COc1ccccc1Nc1nc(NCCO)c2ccccc2n1	i	i	i	i	i	nt	nt	nt	nt	nt	nt
O=C(Nc1cc2c(oc1=O)CCCC2=O)c1ccc(Cl)cc1	i	i	i	i	i	nt	nt	nt	nt	nt	nt
CCC(C)(C)n1nnnc1C(c1ccc2ncccc2c1)N1CCCC(C)C1 (configuration not stated)	i	i	i	i	-7.2*	nt	nt	nt	nt	i	nt	TRPC4 spec 2=i;TRPC4 spec=27%*;HEK293 MPD ctr 2-1=i;HEK293 MPD ctr-1=16%*
CCOc1cc(N2CCOCC2)c(OCC)cc1NC(=O)Cc1ccc(OC)c(OC)c1	i	i	i	i	i	nt	nt	nt	nt	nt	nt
